Data reported in ChEMBL document CHEMBL1156338 (J Med Chem, 2010).
The source made the active and inactive calls. No cut-off for these calls is given here.

Legend:
Cytochrome P450 3A4 = Cytochrome P450 3A4 (Homo sapiens, UniProt P08684); assay: Inhibition of CYP3A4 in human liver microsomes; format: ADME, Microsome
THP-1 = assay: Inhibition of LPS-induced TNFalpha production in human THP1 cells after 3 hrs; format: functional, cell-based; settings: Homo sapiens, THP-1, 3 h; read-out: IC50
Outline: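 THP-1 cells at 1.5 x 10^6/mL in RPMI 1640, 10% heat-inactivated FBS, NEAA, 30 μM βME. 3-fold serial compound dilutions in DMSO, then LPS stimulation for 3 h at 37 C, 5% CO2. Secreted TNF-alpha read by electrochemiluminescent immunoassay; percent of DMSO control; IC50 is the mean of at least three independent curves.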

Blood = assay: Inhibition of IL-8 production in TNFalpha challenged human whole blood after 16 to 18 hrs; format: functional, tissue-based; settings: Homo sapiens, Blood; read-out: IC50
Outline: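 Heparinized blood from healthy nonmedicated donors, 50% final in RPMI 1640 with 10% human AB serum. Ten-point compound titration preincubated 1 h at 37 C, 5% CO2, then TNF-alpha 1 nM final added for 16-18 h. Plasma IL-8 measured by electrochemiluminescent antibody sandwich assay; IC50 is the mean of at least three independent dose-response curves.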

[1] = Clearance in Sprague-Dawley rat at 2 mg/kg, iv; format: ADME, organism-based; design: dose 2 mg/kg, route intravenous; settings: in vivo
[2] = Volume of distribution at steady state in Sprague-Dawley rat at 2 mg/kg, iv; format: ADME, organism-based; design: dose 2 mg/kg, route intravenous; settings: in vivo, read-out: Vdss
[3] = Half life in Sprague-Dawley rat at 2 mg/kg, iv; format: ADME, organism-based; design: dose 2 mg/kg, route intravenous; settings: in vivo
[4] = AUC (0 to infinity) in Sprague-Dawley rat at 2 mg/kg, po; format: ADME, organism-based; design: time infinity, dose 2 mg/kg, route oral; settings: plasma
[5] = Oral bioavailability in Sprague-Dawley rat at 2 mg/kg; format: ADME, organism-based; settings: in vivo
[6] = Plasma protein binding in human by ultrafiltration method; format: ADME, cell-free; settings: read-out: PPB (converted)
[7] = Plasma protein binding in rat by ultrafiltration method; format: ADME, cell-free; settings: read-out: PPB (converted)
[8] = target: Mitogen-activated protein kinase 14 (Homo sapiens, UniProt Q16539); assay: Inhibition of p38alpha at 1 uM relative to control
Chain of Mitogen-activated protein kinase 14 (Q16539 whole entry): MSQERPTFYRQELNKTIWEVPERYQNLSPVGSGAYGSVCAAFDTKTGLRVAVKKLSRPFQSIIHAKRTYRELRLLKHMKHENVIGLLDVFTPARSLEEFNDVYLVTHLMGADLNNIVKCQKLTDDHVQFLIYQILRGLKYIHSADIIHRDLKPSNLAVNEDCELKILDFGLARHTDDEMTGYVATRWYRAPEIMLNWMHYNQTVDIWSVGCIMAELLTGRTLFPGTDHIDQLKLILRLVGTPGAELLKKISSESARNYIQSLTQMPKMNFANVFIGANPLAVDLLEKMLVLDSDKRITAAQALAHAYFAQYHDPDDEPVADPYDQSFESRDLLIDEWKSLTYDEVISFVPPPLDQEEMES

[9] = target: T1, Mitogen-activated protein kinase 11 (Homo sapiens, UniProt Q15759); assay: Inhibition of p38beta at 1 uM relative to control
T1 sequence (Q15759 whole entry): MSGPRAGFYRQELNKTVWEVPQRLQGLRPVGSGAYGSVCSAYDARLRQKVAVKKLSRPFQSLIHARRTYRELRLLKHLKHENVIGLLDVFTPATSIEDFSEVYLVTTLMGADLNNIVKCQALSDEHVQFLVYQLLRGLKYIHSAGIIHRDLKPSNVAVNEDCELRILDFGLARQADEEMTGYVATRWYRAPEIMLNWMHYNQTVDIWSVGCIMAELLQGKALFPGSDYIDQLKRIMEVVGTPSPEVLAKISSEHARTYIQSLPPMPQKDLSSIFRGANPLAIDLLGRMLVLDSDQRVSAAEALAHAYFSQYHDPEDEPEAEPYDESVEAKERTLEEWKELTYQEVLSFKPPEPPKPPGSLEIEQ

[10] = target: T2, Platelet-derived growth factor receptor alpha (Homo sapiens, UniProt P16234); assay: Inhibition of PDGFRalpha at 1 uM relative to control
T2 sequence (P16234 whole entry): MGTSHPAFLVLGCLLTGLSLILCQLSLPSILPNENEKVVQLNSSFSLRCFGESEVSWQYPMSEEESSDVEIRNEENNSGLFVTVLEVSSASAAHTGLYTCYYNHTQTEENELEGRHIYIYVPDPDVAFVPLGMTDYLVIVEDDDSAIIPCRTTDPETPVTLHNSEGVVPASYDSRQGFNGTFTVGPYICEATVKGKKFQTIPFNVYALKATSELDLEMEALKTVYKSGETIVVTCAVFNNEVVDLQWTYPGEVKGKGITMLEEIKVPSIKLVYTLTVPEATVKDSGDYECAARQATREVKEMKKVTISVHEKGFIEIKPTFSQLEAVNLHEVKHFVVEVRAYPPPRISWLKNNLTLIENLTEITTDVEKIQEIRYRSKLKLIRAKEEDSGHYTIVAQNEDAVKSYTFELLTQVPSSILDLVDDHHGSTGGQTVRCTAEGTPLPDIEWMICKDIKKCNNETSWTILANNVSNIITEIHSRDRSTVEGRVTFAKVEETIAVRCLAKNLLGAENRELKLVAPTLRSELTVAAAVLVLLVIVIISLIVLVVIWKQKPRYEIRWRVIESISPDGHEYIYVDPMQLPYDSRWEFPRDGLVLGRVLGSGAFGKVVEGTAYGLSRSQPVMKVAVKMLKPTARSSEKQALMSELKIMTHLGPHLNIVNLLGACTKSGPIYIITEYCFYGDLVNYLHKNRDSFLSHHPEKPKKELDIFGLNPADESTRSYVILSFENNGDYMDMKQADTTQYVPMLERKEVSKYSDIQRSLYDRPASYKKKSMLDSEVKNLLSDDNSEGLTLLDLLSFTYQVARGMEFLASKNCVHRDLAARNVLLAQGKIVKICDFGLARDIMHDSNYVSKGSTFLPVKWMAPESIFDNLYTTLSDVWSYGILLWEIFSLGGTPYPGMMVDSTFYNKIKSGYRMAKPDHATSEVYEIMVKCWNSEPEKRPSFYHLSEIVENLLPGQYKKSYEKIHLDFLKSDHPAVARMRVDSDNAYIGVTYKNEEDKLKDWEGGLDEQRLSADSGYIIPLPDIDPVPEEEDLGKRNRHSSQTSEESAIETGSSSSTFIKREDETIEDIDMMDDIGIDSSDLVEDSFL

[11] = target: T3, RAF proto-oncogene serine/threonine-protein kinase (Homo sapiens, UniProt P04049); assay: Inhibition of RAF1 at 1 uM relative to control
T3 sequence (P04049 whole entry): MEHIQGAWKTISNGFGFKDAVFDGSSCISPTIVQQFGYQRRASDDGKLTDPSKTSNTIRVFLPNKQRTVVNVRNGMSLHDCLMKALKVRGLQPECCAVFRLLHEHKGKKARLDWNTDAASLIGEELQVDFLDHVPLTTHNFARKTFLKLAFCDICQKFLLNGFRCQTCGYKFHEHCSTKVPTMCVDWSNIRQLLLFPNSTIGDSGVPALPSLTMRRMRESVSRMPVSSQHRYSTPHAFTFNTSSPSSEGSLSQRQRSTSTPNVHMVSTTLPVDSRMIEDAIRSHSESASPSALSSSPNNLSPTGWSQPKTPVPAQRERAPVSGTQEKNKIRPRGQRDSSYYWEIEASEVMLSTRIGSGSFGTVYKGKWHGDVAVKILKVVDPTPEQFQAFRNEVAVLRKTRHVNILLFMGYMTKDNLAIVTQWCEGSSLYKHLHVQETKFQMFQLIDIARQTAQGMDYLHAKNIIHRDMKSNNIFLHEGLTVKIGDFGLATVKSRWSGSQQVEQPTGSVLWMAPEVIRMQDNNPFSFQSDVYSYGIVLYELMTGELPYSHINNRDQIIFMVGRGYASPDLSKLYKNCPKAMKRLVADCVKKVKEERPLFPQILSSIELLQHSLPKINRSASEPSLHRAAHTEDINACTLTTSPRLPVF

[12] = target: T1, Mitogen-activated protein kinase 11; assay: Binding affinity to p38beta
[13] = target: T2, Platelet-derived growth factor receptor alpha; assay: Binding affinity to PDGFRalpha
[14] = target: T3, RAF proto-oncogene serine/threonine-protein kinase; assay: Binding affinity to RAF1
[15] = target: T1, Mitogen-activated protein kinase 11; assay: Inhibition of p38beta
V79 = assay: Genotoxicity in Chinese hamster V79 cells by micronucleus test; format: toxicity, cell-based, Cricetulus griseus
Cytochrome P450 2D6 = Cytochrome P450 2D6 (Homo sapiens, UniProt P10635); assay: Inhibition of CYP2D6 in human liver microsomes; format: ADME, Microsome
Chain of Cytochrome P450 2D6 (P10635 whole entry): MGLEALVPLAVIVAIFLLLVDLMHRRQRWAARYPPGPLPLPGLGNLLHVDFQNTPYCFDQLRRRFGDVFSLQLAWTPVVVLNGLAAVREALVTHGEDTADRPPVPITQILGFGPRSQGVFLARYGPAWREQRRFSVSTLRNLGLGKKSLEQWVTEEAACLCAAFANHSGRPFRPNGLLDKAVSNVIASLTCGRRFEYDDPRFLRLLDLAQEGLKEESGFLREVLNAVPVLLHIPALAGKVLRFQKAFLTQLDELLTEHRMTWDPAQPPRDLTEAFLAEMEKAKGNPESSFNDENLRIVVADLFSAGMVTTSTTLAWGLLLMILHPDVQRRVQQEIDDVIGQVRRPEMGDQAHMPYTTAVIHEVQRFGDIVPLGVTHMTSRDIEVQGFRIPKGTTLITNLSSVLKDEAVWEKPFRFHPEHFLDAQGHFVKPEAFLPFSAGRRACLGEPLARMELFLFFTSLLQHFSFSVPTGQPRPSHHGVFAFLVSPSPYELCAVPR

Cytochrome P450 1A2 = target: T4, Cytochrome P450 1A2 (Homo sapiens, UniProt P05177); assay: Induction of CYP1A2 in human hepatocytes at 25 uM; format: ADME, cell-based, Hepatocyte
T4 sequence (P05177 whole entry): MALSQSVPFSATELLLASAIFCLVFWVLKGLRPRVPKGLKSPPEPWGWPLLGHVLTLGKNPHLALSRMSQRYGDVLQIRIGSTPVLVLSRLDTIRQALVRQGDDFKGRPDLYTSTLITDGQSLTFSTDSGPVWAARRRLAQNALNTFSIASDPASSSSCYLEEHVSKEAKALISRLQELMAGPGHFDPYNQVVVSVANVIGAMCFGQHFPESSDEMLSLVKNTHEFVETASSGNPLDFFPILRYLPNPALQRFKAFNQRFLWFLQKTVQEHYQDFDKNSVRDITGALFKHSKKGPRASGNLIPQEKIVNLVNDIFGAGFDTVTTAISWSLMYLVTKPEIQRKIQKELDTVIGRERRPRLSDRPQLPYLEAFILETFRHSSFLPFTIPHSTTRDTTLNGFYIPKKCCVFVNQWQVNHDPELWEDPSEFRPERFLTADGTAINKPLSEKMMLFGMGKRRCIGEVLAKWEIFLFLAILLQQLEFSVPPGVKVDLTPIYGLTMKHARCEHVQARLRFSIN

Cytochrome P450 2B6 = target: T5, Cytochrome P450 2B6 (Homo sapiens, UniProt P20813); assay: Induction of CYP2B6 in human hepatocytes at 25 uM; format: ADME, cell-based, Hepatocyte
T5 sequence (P20813 whole entry): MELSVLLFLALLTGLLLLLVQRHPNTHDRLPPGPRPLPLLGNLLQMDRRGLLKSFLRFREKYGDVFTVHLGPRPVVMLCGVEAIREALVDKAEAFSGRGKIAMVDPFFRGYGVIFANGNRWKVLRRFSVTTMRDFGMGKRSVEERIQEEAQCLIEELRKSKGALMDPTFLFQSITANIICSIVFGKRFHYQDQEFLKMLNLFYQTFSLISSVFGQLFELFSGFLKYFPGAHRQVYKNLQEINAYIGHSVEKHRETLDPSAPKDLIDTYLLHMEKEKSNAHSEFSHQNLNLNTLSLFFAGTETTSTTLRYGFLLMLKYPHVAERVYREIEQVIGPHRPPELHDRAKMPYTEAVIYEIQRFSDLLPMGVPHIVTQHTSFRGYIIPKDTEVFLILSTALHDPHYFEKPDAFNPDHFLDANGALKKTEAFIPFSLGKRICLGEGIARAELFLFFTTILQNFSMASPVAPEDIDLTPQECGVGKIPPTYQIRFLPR

Rattus norvegicus [16] = assay: Antiarthritic activity against porcine type 2 collagen-induced arthritis in po dosed Lewis rat model assessed as reduction of paw swelling administered qd for 7 days relative to control; format: functional
Outline: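 Arthritis induced by intradermal porcine type II collagen emulsified 1:1 in incomplete Freund's adjuvant; rats grouped at disease onset (day 0, 10-12 days after immunization). Oral dosing once daily for 7 days in vehicle 15% HPBCD, 1% HPMC, 1% Pluronic F68, pH 2.2.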

Rattus norvegicus [17] = assay: Antiarthritic activity against porcine type 2 collagen-induced arthritis Lewis rat model assessed as area under the paw swelling curve at 0.01 to 1 mg/kg, po relative to control; format: functional, organism-based
Outline: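 Lewis rats immunized by intradermal porcine type II collagen emulsified 1:1 in incomplete Freund's adjuvant. Grouped at disease onset (day 0, 10-12 days post-immunization). Oral dosing once daily for 7 days in 15% HPBCD, 1% HPMC, 1% Pluronic F68, pH 2.2. Paw diameter measured daily days 0-7.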

[18] = Cmax in porcine type 2 collagen-induced arthritis Lewis rat model at 0.01 to 1 mg/kg, po; format: ADME, organism-based; design: dose 0.01-1 mg/kg, route oral; settings: in vivo
[19] = Trough plasma concentration in porcine type 2 collagen-induced arthritis Lewis rat model at 0.01 to 1 mg/kg, po after 24 hrs; format: ADME, organism-based; design: dose 0.01-1 mg/kg, route oral
in vitro = settings: human, Caco-2

Chain of Cytochrome P450 3A4 (P08684 whole entry): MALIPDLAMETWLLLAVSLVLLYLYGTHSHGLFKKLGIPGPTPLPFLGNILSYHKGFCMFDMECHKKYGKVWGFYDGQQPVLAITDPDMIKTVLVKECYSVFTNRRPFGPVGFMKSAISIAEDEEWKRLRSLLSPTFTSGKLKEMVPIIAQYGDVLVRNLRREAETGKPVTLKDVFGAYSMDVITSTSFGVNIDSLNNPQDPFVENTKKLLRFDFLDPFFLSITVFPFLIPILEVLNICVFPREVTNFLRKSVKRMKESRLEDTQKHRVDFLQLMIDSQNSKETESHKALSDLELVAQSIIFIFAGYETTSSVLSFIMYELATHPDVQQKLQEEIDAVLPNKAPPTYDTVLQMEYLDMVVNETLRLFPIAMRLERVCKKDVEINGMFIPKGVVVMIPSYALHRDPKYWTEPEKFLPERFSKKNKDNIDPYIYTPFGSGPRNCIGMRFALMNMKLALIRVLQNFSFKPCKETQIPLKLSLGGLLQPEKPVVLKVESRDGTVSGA

SMILES: Cc1ccc(C(=O)NC2CC2)cc1-c1cc2cnn(-c3c(F)cccc3F)c2n(C)c1=O
- IC50 (Cytochrome P450 3A4): > 25000 nM
- IC50 (THP-1): 0.6 nM
- IC50 (Blood): 1.7 nM
- clearance [1]: 3.67 mL/min/kg
- Vd [2]: 0.837 L/kg
- half-life [3]: 2.7 h
- AUC(0-inf) [4]: 3990 ng·h/mL
- bioavailability [5]: 43%
- fraction unbound [6]: 0.079
- fraction unbound [7]: 0.087
- inhibition [8]: < 50%
- inhibition [9]: < 50%
- inhibition [10]: < 50%
- inhibition [11]: < 50%
- Kd [12]: 0.67 nM
- Kd [13]: 1100 nM
- Kd [14]: 1100 nM
- Ki [15]: 2.5 nM
- Activity (V79): Non-toxic
- IC50 (Cytochrome P450 2D6): > 25000 nM
- Activity (Cytochrome P450 1A2): Not Active
- Activity (Cytochrome P450 2B6): Not Active
- Activity (Rattus norvegicus [16]): Dose-dependent effect
- ED50 (Rattus norvegicus [16]; 168 h): ≤ 0.01 mg/kg
- Activity (Rattus norvegicus [17]): Active
- Cmax [18]: 11 nM
- concentration at 24 h [19]: 4.4 nM
- Papp B→A (in vitro): 27 ×10⁻⁶ cm/s
